From ChEMBL document CHEMBL1152819, “Evaluation of hexadecyloxypropyl-9-R-[2-(Phosphonomethoxy)propyl]- adenine, CMX157, as a potential treatment for human immunodeficiency virus type 1 and hepatitis B virus infections” (Antimicrob Agents Chemother, 2007) come the findings set out here.

Assay [1] deals with Human immunodeficiency virus 1. Kind of assay: Antiviral activity against HIV1 LAI in human MT2 cells assessed as inhibition of p24 antigen production by ELISA. It is filed as functional, organism-based. The note with it: Human immunodeficiency virus 1, LAI. In outline:
(§1)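 MT-2 cells in RPMI 1640 with 10% FBS and 10 mM HEPES, infected with HIV-1 LAI at MOI 0.001 TCID50/cell. Incubated with threefold serial dilutions, three wells per dilution. EC50 taken as the concentration inhibiting p24 antigen production by 50%.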
A general note: An ELISA detects its analyte on a solid surface through an enzyme-linked reagent.

Assay [2] has as its system Human immunodeficiency virus 1. Kind of assay: Antiviral activity against HIV1 in human MT2 cells. It is filed as functional, organism-based. In outline: as §1

What is called EC50 is the concentration giving half of the maximal effect. As to `CCCCCCCCCCCCCCCCOCCCOP(=O)(O)CO[C@H](CO)Cn1cnc2c(N)ncnc21`, the 50% effective concentration (EC50) in assay [1] was 7 nM.
In assay [2], `CCCCCCCCCCCCCCCCOCCCOP(=O)(O)COCCn1cnc2c(N)nc(N)nc21` showed an EC50 of 0.02 nM.
On to `CCCCCCCCCCCCCCCCOCCCOP(=O)(O)COCCn1cnc2c(NC3CC3)nc(N)nc21`, for which the EC50 in assay [2] worked out at 0.02 nM.
